Results as given in ChEMBL document CHEMBL3286272, “Synthesis, biological, and biophysical studies of DAG-indololactones designed as selective activators of RasGRP” (Bioorg Med Chem, 2014).
Activity calls are given as the source filed them. No cut-off for these calls is given here.

Key:
Homo sapiens [1] = organism: Homo sapiens; assay: Selectivity ratio of Ki for recombinant human PKC-alpha to Ki for recombinant human GFP-tagged RasGRP3
Homo sapiens [2] = organism: Homo sapiens; assay: Selectivity ratio of Ki for recombinant human PKC-epsilon to Ki for recombinant human GFP-tagged RasGRP3
Homo sapiens [3] = organism: Homo sapiens; assay: Selectivity ratio of Ki for recombinant human PKC-alpha to Ki for recombinant RasGRP1 C1 domain (unknown origin)
[4] = target: T1, Protein kinase C alpha type (Homo sapiens, UniProt P17252); assay: Binding affinity to recombinant human GFP-tagged PKC-alpha expressed in CHOK1 cells assessed as induction of protein translocation from plasma membrane to internal membrane at 10000 nM after 5 to 15 mins by confocal microscopic analysis; type: cell-based; conditions: CHO-K1
How it was run: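 CHO-K1 cells were transiently transfected with human GFP-PKCα and imaged live by confocal microscopy 24 h later (488 nm excitation, 500–530 nm emission) every 30 s for 30 min after 10 μM ligand. Membrane/cytoplasm intensity ratio from 4 μm2 regions was normalized to time 0. n = 3–6.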

[5] = target: T2, Ras guanyl-releasing protein 3 (Homo sapiens) (UniProt Q8IV61); assay: Activation of RasGRP3 in human Ramos cells assessed as ERK1/2 phosphorylation at 10000 nM after 30 mins by Western blot analysis; type: cell-based
T2 sequence (whole entry): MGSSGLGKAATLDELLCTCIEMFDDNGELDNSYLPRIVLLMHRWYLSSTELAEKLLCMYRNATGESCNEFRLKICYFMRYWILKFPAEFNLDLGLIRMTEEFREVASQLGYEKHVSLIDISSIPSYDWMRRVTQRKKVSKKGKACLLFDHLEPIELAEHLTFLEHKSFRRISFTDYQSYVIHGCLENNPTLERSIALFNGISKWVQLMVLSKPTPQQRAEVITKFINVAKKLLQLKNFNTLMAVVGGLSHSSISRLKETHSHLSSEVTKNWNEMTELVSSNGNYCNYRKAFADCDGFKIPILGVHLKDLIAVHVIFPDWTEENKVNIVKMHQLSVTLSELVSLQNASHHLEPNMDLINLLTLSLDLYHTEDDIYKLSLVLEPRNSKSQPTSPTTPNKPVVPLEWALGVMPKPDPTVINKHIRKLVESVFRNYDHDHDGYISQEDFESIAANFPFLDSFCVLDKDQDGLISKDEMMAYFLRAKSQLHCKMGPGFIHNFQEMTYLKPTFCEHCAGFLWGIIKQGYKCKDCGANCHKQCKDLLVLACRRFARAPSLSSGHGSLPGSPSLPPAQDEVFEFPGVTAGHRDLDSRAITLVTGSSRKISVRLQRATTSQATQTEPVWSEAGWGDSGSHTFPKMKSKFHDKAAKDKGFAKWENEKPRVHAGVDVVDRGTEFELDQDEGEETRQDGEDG
How it was run: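 Ramos cells in RPMI-1640 with 10% FBS and 1% L-glutamine, plated at 300,000 cells/ml, were exposed after 24 h to 0.01, 0.1, 1 and 10 μM compound for 30 min. Lysates were made in PBS with 0.5% Triton X-100 and sonicated. 7.5 μg protein was run on 10% Tris-glycine gels, blotted to nitrocellulose, probed overnight with phospho-specific primary antibodies and detected by ECL.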

[6] = target: T1, Protein kinase C alpha type; assay: Displacement of [3H]PDBu from recombinant human PKC-alpha after 5 mins by scintillation counting analysis in presence of phosphatidylserine
How it was run: (§1)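 [3H]PDBu binding competition with 100 μg/ml phosphatidylserine present; PKCα and RasGRP1-C1 assayed at 37°C for stability. Values are mean ± SEM of triplicate independent experiments.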

[7] = target: T2, Ras guanyl-releasing protein 3 (Homo sapiens); assay: Activation of RasGRP3 (unknown origin) overexpressed in HEK293 cells assessed as protein phosphorylation at T133 at 0.1 to 30 uM after 30 mins by Western blot analysis; type: cell-based
Lipid bilayer = assay: Binding affinity to […] embedded 9:1 DMPC/DMPG giant vesicle at 2.42 to 6.05 uM by fluorescence anisotropy method
How it was run: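 Giant vesicles (DMPC/DMPG 9:1, rapid evaporation, 0.1 M sucrose, 0.1 M KCl, 2 mM Tris pH 7.4) were loaded with DPH-TMA at 1.25 μM final for 30 min at room temperature. Compound from DMSO stock was added at 2.42 and 6.05 μM final. Anisotropy was read at 430 nm with 355 nm excitation.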

[8] = target: T3, Ras guanyl-releasing protein 3 (Homo sapiens, UniProt Q8IV61); assay: Displacement of [3H]PDBu from recombinant human GFP-tagged RasGRP3 expressed in Escherichia coli BL21 after 5 mins by scintillation counting analysis in presence of phosphatidylserine
T3 sequence (Q8IV61 whole entry): T2 sequence (whole entry)
How it was run: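 Competition for [3H]PDBu binding to RasGRP3 with 100 μg/ml phosphatidylserine present, run at 18°C to optimize stability. Values are mean ± SEM of triplicate independent experiments.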

[9] = target: T4, Protein kinase C epsilon type (Homo sapiens, UniProt Q02156); assay: Displacement of [3H]PDBu from recombinant human PKC-epsilon after 5 mins by scintillation counting analysis in presence of phosphatidylserine; how it was run: as §1
T4 sequence (Q02156 whole entry): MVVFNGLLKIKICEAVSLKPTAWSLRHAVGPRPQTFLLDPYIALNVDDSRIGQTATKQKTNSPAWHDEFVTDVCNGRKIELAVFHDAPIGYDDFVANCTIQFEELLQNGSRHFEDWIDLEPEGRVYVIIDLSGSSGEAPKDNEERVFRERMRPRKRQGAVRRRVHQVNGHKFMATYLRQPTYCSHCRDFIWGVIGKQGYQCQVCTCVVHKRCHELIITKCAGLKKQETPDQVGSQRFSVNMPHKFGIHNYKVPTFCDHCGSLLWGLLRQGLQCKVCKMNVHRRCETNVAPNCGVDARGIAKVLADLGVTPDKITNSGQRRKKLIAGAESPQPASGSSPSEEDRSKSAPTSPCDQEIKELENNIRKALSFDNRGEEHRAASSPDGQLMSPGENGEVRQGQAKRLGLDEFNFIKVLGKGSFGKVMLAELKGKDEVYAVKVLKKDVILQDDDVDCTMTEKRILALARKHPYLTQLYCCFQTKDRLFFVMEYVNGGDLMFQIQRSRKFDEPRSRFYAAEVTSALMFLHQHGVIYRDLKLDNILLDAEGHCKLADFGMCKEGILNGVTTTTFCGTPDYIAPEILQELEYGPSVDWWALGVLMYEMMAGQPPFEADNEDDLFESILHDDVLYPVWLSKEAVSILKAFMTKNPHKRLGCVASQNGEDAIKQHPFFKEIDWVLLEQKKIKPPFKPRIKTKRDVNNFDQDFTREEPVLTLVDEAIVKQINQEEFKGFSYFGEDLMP

[10] = target: T5, Protein kinase C epsilon type (Homo sapiens) (UniProt Q02156); assay: Binding affinity to recombinant human YFP-tagged PKC-epsilon expressed in human LNCAP cells assessed as induction of protein translocation from plasma membrane to internal membrane at 10000 nM after 2 to 10 mins by confocal microscopic analysis; type: cell-based
T5 sequence (whole entry): T4 sequence (Q02156 whole entry)
How it was run: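 LNCaP cells were transiently transfected with human YFP-PKCε and imaged live by confocal microscopy 24 h later every 30 s for 30 min after 10 μM ligand. Membrane/cytoplasm intensity ratio from 4 μm2 regions was normalized to time 0. n = 3–6.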

[11] = target: T2, Ras guanyl-releasing protein 3 (Homo sapiens); assay: Activation of RasGRP3 (unknown origin) overexpressed in HEK293 cells assessed as ERK1/2 phosphorylation at 0.1 to 30 uM after 30 mins by Western blot analysis; type: cell-based

Row | SMILES | Ratio Ki (Homo sapiens [1]) | Ratio Ki (Homo sapiens [2]) | Ratio Ki (Homo sapiens [3]) | Activity [4] | Activity [5] | Ki [6] | Activity [7] | Activity (Lipid bilayer) | Ki [8] | Ki [9] | Activity [10] | Activity [11]
1 | CCCC(CCC)C(=O)OCC1(CO)C/C(=C\c2ccc3ccn(C)c3c2)C(=O)O1 (centres undefined) | 6 | 6.6 | 9 | Active | Active | 7.5 nM | Active | Active | 1.22 nM | 8.08 nM | Active | Active
2 | CCCC(CCC)C(=O)OCC1(CO)C/C(=C\c2cccc3ccn(C)c23)C(=O)O1 (centres undefined) | 10 | 11 | 19 | Active | Active | 12.9 nM | Active | Active | 1.12 nM | 11.7 nM | Active | Active

Continued by falling Ki [6], values first:

Row | Ratio Ki (Homo sapiens [1]) | Ratio Ki (Homo sapiens [2]) | Ratio Ki (Homo sapiens [3]) | Activity [4] | Activity [5] | Ki [6] | Activity [7] | Activity (Lipid bilayer) | Ki [8] | Ki [9] | Activity [10] | Activity [11] | SMILES
3 | 11 | 9 | 10 | Active | Active | 17.8 nM | Active | inactive | 1.63 nM | 14.6 nM | Active | Active | CCCC(CCC)C(=O)OCC1(CO)C/C(=C\c2cccc3c2ccn3C)C(=O)O1 (centres undefined)
4 | 49 | 64 | 65 | Active | Active | 16.2 nM | Active | Active | 0.33 nM | 21.1 nM | Active |  | CCCC(CCC)C(=O)OCC1(CO)C/C(=C\c2cn(C)c3ccccc23)C(=O)O1 (centres undefined)
5 | 24 | 6.4 | 24 | Active | Active | 8.25 nM | Active | inactive | 0.34 nM | 2.17 nM | Active | Active | CCCC(CCC)C(=O)OCC1(CO)C/C(=C\c2ccc3c(ccn3C)c2)C(=O)O1 (centres undefined)
